Measurements reported in ChEMBL document CHEMBL1149879, “Ten-membered lactones from Phomopsis sp., an endophytic fungus of Azadirachta indica” (2008).
Converted amounts (≈) assume the structure as drawn.

What was measured:
Assay type in all cases: functional
Talaromyces islandicus = test: Antifungal activity against Penicillium islandicum YM3104 after 72 hrs by disk diffusion method
In short: (§1)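 Paper-disk diffusion. Fungi grown on PDA at 28 °C; spores mixed into melted PDA at 1 × 10^6 spores/mL and poured into plates. Compounds in 50% aqueous DMSO, serially double diluted from 500 to 15.63 µg/mL, loaded onto sterile 6 mm paper disks. Dried disks placed on agar, incubated 28 °C for 72 h, inhibition zones then measured.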

Fusarium avenaceum = test: Antifungal activity against Fusarium avenaceum YM3065 after 72 hrs by disk diffusion method; in short: as §1
Botrytis cinerea = test: Antifungal activity against Botrytis cinerea YM3061 after 72 hrs by disk diffusion method; in short: as §1
Bipolaris maydis = test: Antifungal activity against Helminthosporium maydis YM3076 after 72 hrs by disk diffusion method; in short: as §1
Ophiostoma minus = test: Antifungal activity against Ophiostoma minus YM3429 after 72 hrs by disk diffusion method; in short: as §1
Fusarium verticillioides = test: Antifungal activity against Fusarium moniliforme YM3067 after 72 hrs by disk diffusion method; in short: as §1
Aspergillus niger = test: Antifungal activity against Aspergillus niger YM3029 after 72 hrs by disk diffusion method; in short: as §1

What does the source list for `C[C@@H]1C[C@@H](O)[C@@H](O)/C=C/[C@@H]2O[C@@H]2C(=O)O1` [MULTIPLOLIDE A]?
MIC (Talaromyces islandicus): 250 µg/mL (≈ 1170 µM); MIC (Fusarium avenaceum): > 500 µg/mL; MIC (Botrytis cinerea): > 500 µg/mL; MIC (Bipolaris maydis): 500 µg/mL (≈ 2330 µM); MIC (Ophiostoma minus): > 500 µg/mL; MIC (Fusarium verticillioides): > 500 µg/mL; MIC (Aspergillus niger): 250 µg/mL (≈ 1170 µM)

Which results are given for `CC(=O)O[C@H]1/C=C/[C@@H]2O[C@@H]2C(=O)O[C@H](C)C[C@H]1O` [7ALPHA-ACETOXYMULTIPLOLIDE A]?
MIC (Talaromyces islandicus): > 500 µg/mL; MIC (Fusarium avenaceum): > 500 µg/mL; MIC (Botrytis cinerea): > 500 µg/mL; MIC (Bipolaris maydis): > 500 µg/mL; MIC (Ophiostoma minus): > 500 µg/mL; MIC (Fusarium verticillioides): > 500 µg/mL; MIC (Aspergillus niger): 125 µg/mL (≈ 488 µM)

For `C[C@@H]1C[C@@H](O)[C@@H](O)/C=C/C=C\C(=O)O1`, which MIC (Talaromyces islandicus) is on record?
The MIC was over 500 µg/mL.

And the MIC (Fusarium avenaceum)?
The MIC was over 500 µg/mL.

And the MIC (Botrytis cinerea)?
The MIC was 500 µg/mL (≈ 2520 µM).

And the MIC (Bipolaris maydis)?
Its MIC is 500 µg/mL (≈ 2520 µM).

What about the MIC (Ophiostoma minus) of the same compound?
The MIC was over 500 µg/mL.

What about the MIC (Fusarium verticillioides) of the same compound?
Its MIC is over 500 µg/mL.

What about the MIC (Aspergillus niger) of the same compound?
Its MIC is 125 µg/mL (≈ 631 µM).

What does the source list for `CC(=O)O[C@@H]1C[C@@H](C)OC(=O)CC[C@H](O)CC1=O`?
MIC (Talaromyces islandicus): 250 µg/mL (≈ 968 µM); MIC (Fusarium avenaceum): > 500 µg/mL; MIC (Botrytis cinerea): 250 µg/mL (≈ 968 µM); MIC (Bipolaris maydis): 500 µg/mL (≈ 1940 µM); MIC (Ophiostoma minus): > 500 µg/mL; MIC (Fusarium verticillioides): > 500 µg/mL; MIC (Aspergillus niger): 125 µg/mL (≈ 484 µM)

With `CC(=O)O[C@@H]1C[C@@H](C)OC(=O)[C@H]2O[C@H]2/C=C/[C@@H]1O` [8ALPHA-ACETOXYMULTIPLOLIDE A] as the compound, how does the MIC (Talaromyces islandicus) read?
Its MIC is 250 µg/mL (≈ 976 µM).

And the MIC (Fusarium avenaceum)?
The MIC was over 500 µg/mL.

And the MIC (Botrytis cinerea)?
Its MIC is 62.5 µg/mL (≈ 244 µM).

And the MIC (Bipolaris maydis)?
The MIC was 500 µg/mL (≈ 1950 µM).

And the MIC (Ophiostoma minus)?
Its MIC is 31.2 µg/mL (≈ 122 µM).

What about the MIC (Fusarium verticillioides) of the same compound?
The MIC was 500 µg/mL (≈ 1950 µM).

What about the MIC (Aspergillus niger) of the same compound?
Its MIC is 125 µg/mL (≈ 488 µM).

For NYSTATIN, which MIC (Talaromyces islandicus) is on record?
Its MIC is 15.6 µg/mL.

What about the MIC (Fusarium avenaceum) of the same compound?
Its MIC is 62.5 µg/mL.

What about the MIC (Botrytis cinerea) of the same compound?
Its MIC is 31.2 µg/mL.

And the MIC (Bipolaris maydis)?
Its MIC is 31.2 µg/mL.

And the MIC (Ophiostoma minus)?
The MIC was 31.2 µg/mL.

And the MIC (Fusarium verticillioides)?
The MIC was 62.5 µg/mL.

What about the MIC (Aspergillus niger) of the same compound?
Its MIC is 15.6 µg/mL.
